From ChEMBL document CHEMBL5058577, “EUbOPEN Chemogenomics Library 2 (Multiplex)” (2022)

System: U2OS
Test: Multiplex assay against U2OS
Assay type: toxicity, cell-based
Details: human
Outline: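 Phenotypes for tubulin, mitochondrial mass and membrane permeability are expressed as per cents of healthy-nucleus cells. Cells were stained live at seeding with Hoechst33342, BioTracker Green Microtubule Cytoskeleton Dye, MitoTracker Red and Annexin V Alexa Fluor 680, then imaged after compound addition on a CQ1 microscope at 37°C and 5% CO2. Machine-learning gating in CellPathfinder separated Hoechst high-intensity objects from normal cells, divided normal cells by nuclear state (healthy, pyknosed, fragmented) and divided pyknosed cells into mitotic or apoptotic.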

[1] = 12 h, 1 µM, compound concentration 1 uM, replicate 1
[2] = 12 h, 1 µM, compound concentration 1 uM, replicate 2
[3] = 12 h, 10 µM, compound concentration 10 uM, replicate 1
[4] = 12 h, 10 µM, compound concentration 10 uM, replicate 2
[5] = 24 h, 1 µM, compound concentration 1 uM, replicate 1
[6] = 24 h, 1 µM, compound concentration 1 uM, replicate 2
[7] = 24 h, 10 µM, compound concentration 10 uM, replicate 1
[8] = 24 h, 10 µM, compound concentration 10 uM, replicate 2
[9] = 48 h, 1 µM, compound concentration 1 uM, replicate 1
[10] = 48 h, 1 µM, compound concentration 1 uM, replicate 2
[11] = 48 h, 10 µM, compound concentration 10 uM, replicate 1
[12] = 48 h, 10 µM, compound concentration 10 uM, replicate 2

Cc1cnc(-c2cc(N3CCN(C(=O)CCS(C)(=O)=O)CC3)ncc2Cl)c(C)c1
Population Apoptotic (%) [1]: 86%
Population Fragmented Nuclei (%) [1]: 37%
Population Healthy Nuclei (%) [1]: 54%
Population Hoechst High Intensity Objects (%) [1]: 2%
Population Membrane Permeable-Phenotype (%) [1]: 10%
Population Mitochondria Different-Phenotype (%) [1]: 1%
Population Mitotic Cells (%) [1]: 13%
Population Normal (%) [1]: 97%
Population Pyknosed Nuclei (%) [1]: 8%
Population Tubulin-Different-Phenotype (%) [1]: 2%
Total Cell Count [1]: 183
Population Apoptotic (%) [2]: 100%
Population Fragmented Nuclei (%) [2]: 18%
Population Healthy Nuclei (%) [2]: 73%
Population Hoechst High Intensity Objects (%) [2]: 1%
Population Mitochondria Different-Phenotype (%) [2]: 7%
Population Mitotic Cells (%) [2]: 0%
Population Normal (%) [2]: 98%
Population Tubulin-Different-Phenotype (%) [2]: 7%
Total Cell Count [2]: 111
Population Apoptotic (%) [3]: 85%
Population Fragmented Nuclei (%) [3]: 24%
Population Healthy Nuclei (%) [3]: 67%
Population Hoechst High Intensity Objects (%) [3]: 1%
Population Membrane Permeable-Phenotype (%) [3]: 4%
Population Mitochondria Different-Phenotype (%) [3]: 3%
Population Mitotic Cells (%) [3]: 14%
Population Normal (%) [3]: 98%
Population Pyknosed Nuclei (%) [3]: 8%
Population Tubulin-Different-Phenotype (%) [3]: 1%
Total Cell Count [3]: 258
Population Apoptotic (%) [4]: 75%
Population Fragmented Nuclei (%) [4]: 17%
Population Healthy Nuclei (%) [4]: 73%
Population Membrane Permeable-Phenotype (%) [4]: 20%
Population Mitochondria Different-Phenotype (%) [4]: 7%
Population Mitotic Cells (%) [4]: 25%
Population Pyknosed Nuclei (%) [4]: 9%
Population Tubulin-Different-Phenotype (%) [4]: 15%
Total Cell Count [4]: 88
Population Apoptotic (%) [5]: 80%
Population Fragmented Nuclei (%) [5]: 30%
Population Healthy Nuclei (%) [5]: 62%
Population Hoechst High Intensity Objects (%) [5]: 2%
Population Membrane Permeable-Phenotype (%) [5]: 5%
Population Mitochondria Different-Phenotype (%) [5]: 3%
Population Mitotic Cells (%) [5]: 20%
Population Normal (%) [5]: 97%
Population Pyknosed Nuclei (%) [5]: 6%
Population Tubulin-Different-Phenotype (%) [5]: 2%
Total Cell Count [5]: 220
Population Apoptotic (%) [6]: 90%
Population Fragmented Nuclei (%) [6]: 17%
Population Healthy Nuclei (%) [6]: 75%
Population Membrane Permeable-Phenotype (%) [6]: 8%
Population Mitochondria Different-Phenotype (%) [6]: 5%
Population Mitotic Cells (%) [6]: 10%
Population Pyknosed Nuclei (%) [6]: 7%
Population Tubulin-Different-Phenotype (%) [6]: 8%
Total Cell Count [6]: 136
Population Apoptotic (%) [7]: 80%
Population Fragmented Nuclei (%) [7]: 20%
Population Healthy Nuclei (%) [7]: 74%
Population Hoechst High Intensity Objects (%) [7]: 2%
Population Membrane Permeable-Phenotype (%) [7]: 4%
Population Mitochondria Different-Phenotype (%) [7]: 2%
Population Mitotic Cells (%) [7]: 20%
Population Normal (%) [7]: 97%
Population Pyknosed Nuclei (%) [7]: 4%
Population Tubulin-Different-Phenotype (%) [7]: 0%
Total Cell Count [7]: 309
Population Apoptotic (%) [8]: 85%
Population Fragmented Nuclei (%) [8]: 21%
Population Healthy Nuclei (%) [8]: 64%
Population Hoechst High Intensity Objects (%) [8]: 0%
Population Membrane Permeable-Phenotype (%) [8]: 18%
Population Mitochondria Different-Phenotype (%) [8]: 1%
Population Mitotic Cells (%) [8]: 14%
Population Normal (%) [8]: 99%
Population Pyknosed Nuclei (%) [8]: 13%
Population Tubulin-Different-Phenotype (%) [8]: 7%
Total Cell Count [8]: 103
Population Apoptotic (%) [9]: 78%
Population Fragmented Nuclei (%) [9]: 29%
Population Healthy Nuclei (%) [9]: 63%
Population Hoechst High Intensity Objects (%) [9]: 0%
Population Membrane Permeable-Phenotype (%) [9]: 3%
Population Mitochondria Different-Phenotype (%) [9]: 2%
Population Mitotic Cells (%) [9]: 21%
Population Normal (%) [9]: 99%
Population Pyknosed Nuclei (%) [9]: 7%
Population Tubulin-Different-Phenotype (%) [9]: 1%
Total Cell Count [9]: 325
Population Apoptotic (%) [10]: 95%
Population Fragmented Nuclei (%) [10]: 15%
Population Healthy Nuclei (%) [10]: 73%
Population Hoechst High Intensity Objects (%) [10]: 1%
Population Membrane Permeable-Phenotype (%) [10]: 4%
Population Mitochondria Different-Phenotype (%) [10]: 5%
Population Mitotic Cells (%) [10]: 5%
Population Normal (%) [10]: 98%
Population Pyknosed Nuclei (%) [10]: 10%
Population Tubulin-Different-Phenotype (%) [10]: 3%
Total Cell Count [10]: 184
Population Apoptotic (%) [11]: 94%
Population Fragmented Nuclei (%) [11]: 11%
Population Healthy Nuclei (%) [11]: 80%
Population Hoechst High Intensity Objects (%) [11]: 1%
Population Membrane Permeable-Phenotype (%) [11]: 4%
Population Mitochondria Different-Phenotype (%) [11]: 2%
Population Mitotic Cells (%) [11]: 5%
Population Normal (%) [11]: 98%
Population Pyknosed Nuclei (%) [11]: 7%
Population Tubulin-Different-Phenotype (%) [11]: 2%
Total Cell Count [11]: 485
Population Apoptotic (%) [12]: 100%
Population Fragmented Nuclei (%) [12]: 22%
Population Healthy Nuclei (%) [12]: 71%
Population Hoechst High Intensity Objects (%) [12]: 3%
Population Membrane Permeable-Phenotype (%) [12]: 13%
Population Mitochondria Different-Phenotype (%) [12]: 7%
Population Mitotic Cells (%) [12]: 0%
Population Normal (%) [12]: 96%
Population Pyknosed Nuclei (%) [12]: 5%
Population Tubulin-Different-Phenotype (%) [12]: 7%
Total Cell Count [12]: 141
